Measurements as given in ChEMBL document CHEMBL3997810, “A Novel Potent Anticancer Compound Optimized from a Natural Oridonin Scaffold Induces Apoptosis and Cell Cycle Arrest through the Mitochondrial Pathway” (J Med Chem, 2017).
Active and inactive are the calls of the source. The calls are words filed in the database; no cut-off is given here.

How the values were obtained:
MCF7 [1] = test: Cell cycle arrest in human MCF7 cells assessed as accumulation at G1 phase at 0.125 uM after 48 hrs by propidium iodide staining based flow cytometry (reference value: 49.77%); format: functional
Summary of the method: (§1)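 MCF-7 cells, 5 × 10^4 per well, seeded overnight, then exposed to 0.125–1 μM compound, or DMSO, for 48 h. Ethanol-fixed (70%, −20 °C, 12 h) and stained with PI/RNase at 37 °C for 30 min. Phase distribution determined by flow cytometry.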

Bel-7402 [2] = test: Cell cycle arrest in human Bel7402 cells assessed as accumulation at G2/M phase at 1 uM after 48 hrs by propidium iodide staining based flow cytometry (reference value: 56.61%); format: functional
MCF7 [3] = test: Antitumor activity against human MCF7 cells xenografted in Balb/c nude mouse assessed as tumor growth inhibition at 20 mg/kg/day, iv for 4 weeks relative to control; format: functional; conditions: 672 h, read-out: TGI
Summary of the method: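 Six-week-old male BALB/c nude mice received 1 × 10^6 MCF-7 cells subcutaneously in the right flank. After 7 d of tumor growth, mice were randomized into groups of six. Dosing was 20 mg/kg iv once daily for 28 days in 10% DMF/2% poloxamer/88% saline. Tumor volume (L × W²/2) and body weight were recorded every 2 days. Inhibition = (1 − mean treated/control tumor weight) × 100%.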

[4] = Antiproliferative activity against human BEL7404/CP20 cells after 48 hrs by MTT assay; format: functional, cell-based; conditions: BEL7404/CP20, 48 h
Summary of the method: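 Colorimetric MTT assay. KB-3-1, NCI-H460 and Bel-7404 cells were seeded at 4000 cells/well; resistant KB/CP4, NCI-H460/MX20 and Bel-7404/CP20 were seeded at 7000 cells/well. Cells were pre-incubated 24 h at 37 °C, 5% CO2, then exposed to a compound concentration series for 48 h with DMSO ≤0.25%. Absorbance read at 570 nm. Quadruplicate wells, three repeats; means ± SD.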

MCF7 [5] = test: Induction of apoptosis in human MCF7 cells assessed as increase in Bad protein expression at 0.5 to 1 uM after 48 hrs by Western blot method; format: functional, cell-based
Summary of the method: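 MCF-7 cells were treated at 0, 0.125, 0.25, 0.5 or 1 μM for 48 h, washed in ice-cold PBS and lysed on ice for 20 min. Lysates were spun at 13,000 g, 4 °C. 20 μg protein was run on SDS-PAGE and blotted to PVDF, probed overnight at 4 °C with primary antibodies, then with fluorescent secondary antibodies. Band density was expressed relative to β-actin; three independent experiments.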

MCF7 [6] = test: Induction of apoptosis in human MCF7 cells assessed as decrease in pro-caspase-3 to caspase-3 protein expression ratio after 48 hrs by Western blot method; format: functional, cell-based
Summary of the method: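 MCF-7 cells exposed to 0–1 μM compound for 48 h, then lysed on ice. Lysate (20 μg protein) run on 8–12% SDS-PAGE and transferred to PVDF. Probed overnight at 4 °C with primary antibodies, then fluorescent secondaries. Band densities normalized to β-actin. Mean ± SD of three independent experiments.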

MCF7 [7] = test: Inhibition of colony formation in human MCF7 cells incubated for 24 hrs measured after 10 days by crystal violet staining based microscopic method; format: functional, cell-based
Summary of the method: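 MCF-7 cells were plated at 3 × 10^2 per well and left overnight, then exposed to 0, 75, 150 or 300 nM (DMSO vehicle) for 24 h. Medium was removed and cells grew a further 10 days. Colonies were fixed in methanol for 15 min, stained with 0.1% crystal violet for 15 min and counted; a colony was >50 cells. At least three independent experiments, mean ± SD.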

Mus musculus [8] = test: Hepatotoxicity in Balb/c nude mouse xenografted with human MCF7 cells assessed as morphological changes in liver at 20 mg/kg/day, iv for 4 weeks by hematoxylin and eosin staining based microscopic method; format: toxicity, organism-based; conditions: in vivo, 672 h
Summary of the method: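 Male BALB/c nude mice (6 weeks old) carrying subcutaneous MCF-7 xenografts (1 × 10^6 cells). Dosed iv 20 mg/kg daily for 28 days in 10% DMF/2% poloxamer/88% saline; six mice per group. Organs then fixed in 4% paraformaldehyde, paraffin-embedded, cut at 5 μm, stained with Harris hematoxylin and eosin-phloxine, and examined by light microscopy.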

[9] = Permeability from basolateral to apical side in human Caco2 cells at 100 uM after 5 mins by HPLC method; format: ADME, cell-based; conditions: caco-2, 5 min
Bel-7402 [10] = test: Cytotoxicity against human Bel7402 cells at 10 to 50 uM after 24 hrs by LDH assay; format: functional, cell-based
Summary of the method: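 Membrane integrity assay on MCF-7 and Bel-7402 cells seeded at ~5 × 10^3 per well for 24 h, then given compounds at 10, 20 or 50 μM. Culture medium collected and assayed with CytoTox-ONE LDH reagent for 10 min, followed by stop solution. Fluorescence read at Ex 560/Em 590 nm. Expressed as percentage of unstimulated cells.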

MCF7 [11] = test: Induction of apoptosis in human MCF7 cells assessed as late apoptotic cells at 0.5 uM after 24 hrs by Annexin-V FITC/propidium iodide staining based flow cytometry (reference value: 0.255%); format: functional
MCF7 [12] = test: Induction of ROS generation in human MCF7 cells at 1 uM after 36 hrs by DCF-DA staining based flow cytometry (reference value: 3.77%); format: functional
Summary of the method: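 MCF-7 cells exposed to 0–1 μM compound for 36 h, with DMSO as control; one arm pre-incubated with 2.5 mM NAC. Cells then loaded with DCF-DA at 37 °C for 15 min, harvested and resuspended in PBS. Fraction of DCF-positive cells measured by flow cytometry at Ex 480/Em 525 nm.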

H22 = test: Antitumor activity against […] cells xenografted in ICR mouse assessed as tumor growth inhibition at 20 mg/kg/day, iv for 3 weeks; format: functional, organism-based
Summary of the method: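 Male ICR mice (5 weeks old) inoculated subcutaneously in the right flank with 1 × 10^6 H22 cells. After 7 d, randomized into groups of eight or six. Dosed iv 20 mg/kg daily in 10% DMF/2% poloxamer/88% saline. Cyclophosphamide 20 mg/kg iv as positive control; saline as negative control. Body weight and tumour volume (L × W²/2) every 2 days; inhibition calculated from final tumour weights.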

MCF7 [13] = test: Induction of apoptosis in human MCF7 cells assessed as necrotic cells at 0.25 uM after 24 hrs by Annexin-V FITC/propidium iodide staining based flow cytometry (reference value: 0.102%); format: functional
Mus musculus [14] = test: Toxicity in Balb/c nude mouse xenografted with human MCF7 cells assessed as morphological changes in lungs at 20 mg/kg/day, iv for 4 weeks by hematoxylin and eosin staining based microscopic method; format: organism-based; conditions: in vivo, 672 h
Summary of the method: (§2)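 Male BALB/c nude mice aged six weeks received 1 × 10^6 MCF-7 cells subcutaneously in the right flank. After 7 d they were randomized and dosed 20 mg/kg iv once daily in 10% DMF/2% poloxamer/88% saline; saline control. Heart, liver, spleen, lung and kidney were fixed in 4% paraformaldehyde, paraffin-embedded, sectioned at 5 μm, H&E stained and examined microscopically.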

Mus musculus [15] = test: Nephrotoxicity in Balb/c nude mouse xenografted with human MCF7 cells assessed as morphological changes in kidney at 20 mg/kg/day, iv for 4 weeks by hematoxylin and eosin staining based microscopic method; format: toxicity, organism-based; conditions: in vivo, 672 h; summary of the method: as §2
MCF7 [16] = test: Cell cycle arrest in human MCF7 cells assessed as accumulation at S phase at 1 uM after 48 hrs by propidium iodide staining based flow cytometry (reference value: 37.18%); format: functional; summary of the method: as §1

**Q.** What does the source list for `C=C1C(=O)[C@]23[C@H](OC(=O)/C=C/c4ccccc4)[C@H]1CC[C@H]2[C@]12C=CCC(C)(C)[C@H]1[C@H](O)[C@]3(O)OC2`?
**A.** Activity (MCF7 [1]): 49.27%; Activity (Bel-7402 [2]): 59.37%; inhibition in vivo at 20 mg/kg/day (MCF7 [3]): 69.8%; IC50 [4]: 4.73 µM; Activity (MCF7 [5]): Active; Activity (MCF7 [6]): Dose-dependent effect; inhibition (MCF7 [7]): Dose-dependent effect; Activity (Mus musculus [8]): Non-Toxic; permeability [9]: Permeable; Activity (Bel-7402 [10]): inactive; Activity (MCF7 [11]): 30.2%; Activity (MCF7 [12]): 24.31%; TGI (H22): Active; Activity (MCF7 [13]): 2.39%; Activity (Mus musculus [14]): Non-Toxic; Activity (Mus musculus [15]): Non-Toxic; Activity (MCF7 [16]): 30.01%
